sPLA2-III inh – Inhibits HGIII-sPLA2 liposome hydrolysis, primary screen; Q9NZ20; QFRET BODIPY PC-A2 liposome hydrolysis, fluorescence; inhibition, % at 12.2 µM; actives 0.56% (n = 370,000);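 active means inhibition above mean plus 3 SD of compounds lying within the high and low control bounds, cut at about 19% in these data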
PLC-gamma1 inh – inhibitors of human phospholipase C gamma1; purified PLC-gamma1, fluorogenic substrate, fluorescence; actives 0.84% (n = 370,000); inhibition, % at 12.2 µM; AID 720700; P19174
proCasp7 act – activates human procaspase-7, counter-screen for procaspase-3 activators; P55210; activation, % at 8.5 µM; recombinant procaspase-7, Ac-DEVD-pNA absorbance 405 nm; D23A/D198A/D206A triple mutant, cannot self-cleave; scale: DMSO 0, 5 µM enzyme 100; actives 0.093% (n = 330,000);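 active means percent activation above the screen-wide mean plus 3 SD, cut at about 25% in these data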
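Test system: Procaspase-7 triple mutant (PC-7 D3A). Also added: Ac-DEVD-pNA substrate, 400 µM as added. Schedule: 1 h enzyme–compound preincubation and 2 h substrate reaction, both 25 °C. Signal: p-Nitroaniline absorbance at 405 nm, read at 0 and 120 min. Control set: low DMSO alone, high DMSO plus 5 µM PC-7.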
PLC-beta3 inh – inhibitors of human phospholipase C beta3 | Purified PLC-beta3, fluorogenic substrate, fluorescence | inhibition, % at 12.2 µM | actives 0.18% (n = 370,000) | AID 720704; in the data active means inhibition above about 11%
procasp3 activ – procaspase-3 (human) activation; P42574; recombinant procaspase-3 D3A, Ac-DEVD-pNA absorbance 405 nm; activation, % at 8.5 µM; actives 0.11% (n = 330,000); AID 463141;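 active means activation above the mean of all tested compounds plus 3 SD, cut at about 21% in these data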
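Test system: Procaspase-3 D3A mutant; medium: Zinc-free HEPES/NaCl buffer with 0.01% Triton X-100 at pH 7.4; reagent: DEVD-pNA substrate; doses: one concentration, 8.5 µM nominal, 0.8% DMSO; times: 1 h preincubation plus 2 h reaction at 25 °C; signal: Epi-absorbance at 405 nm of released p-nitroaniline, 0 and 120 min; replicates: singlicate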
PLCg1 ctr – PLC-gamma1 inhibition, counter-screen for PLC-beta3 hits; inhibition, % at 12.3 µM; purified PLC-gamma1, fluorogenic substrate, fluorescence; shares compounds with PLC-gamma1 inh; AID 743258; actives 3.1% (n = 3,300)
PLCbeta3 conf – confirmation of human PLC-beta3 inhibitors; shares compounds with PLC-gamma1 inh; purified PLC-beta3, fluorogenic substrate fluorescence; inhibition, % at 12.3 µM; actives 1% (n = 3,300); in the data active means inhibition above about 11%
A number is an active result; 0 = inactive; - = not tested or not shown. An excerpt weighted towards active compounds, which were near 1.6% of everything screened. Unless noted, no stated cut-off is given here; in the data, active means inhibition above about 9.5%; inactive means the rest.

SMILES | sPLA2-III inh | PLC-gamma1 inh | proCasp7 act | PLC-beta3 inh | procasp3 activ | PLCg1 ctr | PLCbeta3 conf
O=C(c1ccc(CS(=O)Cc2ccc(Cl)cc2)o1)N1CCN(C2CCCCC2)CC1 (stereo unspecified) | 0 | 0 | - | 0 | - | - | -
CC(=O)OC1CCC2(C)C(=CCC3C2CCC2(C)C3CC3OC4(CCC(C)CN4)C(C)C32)C1 (stereo unspecified) | 0 | 10.8 | - | 0 | - | 0 | 0
FC(F)(F)c1ccccc1NC(=S)Nc1ccccc1 | 0 | 11 | 0 | 0 | 0 | 0 | 0
O=C(Cn1c(NCCCO)nc2ccccc21)c1ccc(Br)cc1 | 0 | 0 | 0 | 11.8 | 0 | 0 | 0
Cc1ccc(CS(=O)(=O)CCC(=O)NCc2ccccc2Cl)cc1 | 0 | 0 | 0 | 0 | 0 | - | -
O=C(CCC1CCCN(C(=O)c2cncs2)C1)NCc1ccc(F)c(F)c1 (stereo unspecified) | 0 | 10 | 0 | 0 | 0 | 0 | 0
COC(=O)C1=C(C)N(Cc2ccc(C(F)(F)F)cc2)C(=NCc2ccc(OC)cc2)NC1c1ccccc1C(F)(F)F (stereo unspecified) | 0 | 9.9 | - | 0 | - | 0 | 0
O=C(c1cccc(Cl)c1)N1CCN(S(=O)(=O)c2ccc(Cl)s2)CC1 | 0 | 0 | 0 | 0 | 0 | - | -
C[C@H](CO)N1C[C@H](C)[C@@H](CN(C)C(=O)Nc2ccccc2)Oc2c(NS(=O)(=O)c3ccc(F)cc3)cccc2C1=O | 0 | 0 | 0 | 11.2 | 0 | 0 | 0
Cc1csc(Nc2nc(N)c(C(=O)Nc3ccccc3)o2)n1 | 0 | 13.7 | 0 | 10.7 | 0 | 0 | 0
CC(=O)c1c(C)[nH]c(C(=O)Nc2cccc(C#N)c2)c1C | 0 | 9.8 | 0 | 0 | 0 | 0 | 0
CC(=O)Nc1ccc(NC(=O)C2CCCN(C(=O)c3ccc(Cl)cc3)C2)cc1 (stereo unspecified) | 0 | 12 | 0 | 0 | 0 | 0 | 0
C#CCOc1ccc(Br)cc1C(c1c(C)[nH][nH]c1=O)c1c(C)[nH][nH]c1=O | 0 | 61.6 | 0 | 0 | 0 | 0 | 0
Cc1cccc(C(=O)N2CCC(=O)N([C@H](COCc3ccccc3)Cc3ccccc3)CC2)c1 | 0 | 0 | - | 0 | - | - | -
CCOC(=O)c1ccc(NC(=O)CN2CCN(c3ccccc3)CC2)cc1 | 0 | 0 | 0 | 0 | 0 | - | -
O=S1(=O)C[C@@H](N2CC[C@@H](O)C2)[C@H](COCc2ccccc2)N1 | 0 | 10 | - | 0 | - | 0 | 0
CCOC(=O)c1c(C)[nH]c(C)c1S(=O)(=O)NCCc1sccc1C | 0 | 9.9 | 0 | 0 | 0 | 0 | 0
O=C(C1CCCCC1)N1C[C@@H](O)[C@H](n2cc(C3CC3)nn2)C[C@@H]1c1ccc(Cl)cc1 | 0 | 0 | - | 0 | - | - | -
CC(C)C(OC(=O)c1cc2c(s1)CCCCC2)C(=O)NC(N)=O (stereo unspecified) | 0 | 18 | 0 | 0 | 0 | 0 | 0
O=C(NCCN1CCOCC1)c1ccc2c(c1)N(Cc1ccccc1)C(=O)CS2 | 0 | 0 | 0 | 0 | 0 | - | -
O=C(c1cccnc1)c1ncc(C(F)(F)F)cc1Cl | 0 | 0 | 0 | 0 | 0 | - | -
CC1CN(c2ccc(Cl)cc2)c2nc3c(c(=O)[nH]c(=O)n3C)n2C1 (stereo unspecified) | 0 | 10.2 | - | 0 | - | 0 | 0
COc1ccccc1Nc1nc2ccc(C)cc2cc1C#N | 0 | 0 | 0 | 0 | 0 | - | -
Oc1ccc(C[C@@H]2CNC(=S)N2CCc2cc(C(F)(F)F)cc(C(F)(F)F)c2)cc1 | 0 | 0 | 0 | 0 | 0 | - | -
COc1ccc(OC)c(-c2csc(NC(=O)COC(=O)C3(C)CC3(Cl)Cl)n2)c1 (stereo unspecified) | 0 | 15.8 | 0 | 0 | 0 | 0 | 0
CC1=NN(C(N)=S)C(=O)C1N=Nc1ccc([N+](=O)[O-])cc1 (stereo unspecified) | - | - | 0 | - | 0 | - | -
CC(=O)c1c(C)nn(CC(=O)NC2CCCN(Cc3ccc(CC(C)C)cc3)C2)c1C (stereo unspecified) | 0 | 0 | 0 | 0 | 0 | - | -
CCc1cccc(CC)c1NC(=O)COC(=O)C1(C)CC1(Cl)Cl (stereo unspecified) | 0 | 0 | 0 | 0 | 0 | - | -
CCOc1ccc(-c2csc3ncn(-c4ccc(OC)cc4)c(=O)c23)cc1 | 0 | 10 | 0 | 0 | 0 | 0 | 0
CC(C)Oc1ccc(C(=O)Nc2ccc(NC(=O)c3ccco3)c(Cl)c2)cc1 | 0 | 0 | 0 | 15 | 0 | 0 | 0

Source: PubChem BioAssay (The Scripps Research Institute Molecular Screening Center)
